Source: ChEMBL document CHEMBL2040807, “Facile synthesis, cytotoxic and antimicrobial activity studies of a new group of 6-aryl-3-[4-(methylsulfonyl)benzyl]-7H-[1,2,4]triazolo[3,4-b][1,3,4]thiadiazines” (Eur J Med Chem, 2012)
≈ marks a conversion by molar mass, not a printed value. Calls of active or inactive are those of the source. The calls are words filed in the database; no cut-off is given here.

Tests used:
RAW264.7 [1] = test: Cytotoxicity against mouse RAW264.7 cells assessed as cell death at 2.5 uM after 48 hrs by MTT assay; format: functional
HT-29 [2] = test: Cytotoxicity against human HT-29 cells assessed as cell death at 2.5 uM after 48 hrs by MTT assay; format: functional
RAW264.7 [3] = test: Cytotoxicity against mouse RAW264.7 cells assessed as cell death at 12.5 uM after 48 hrs by MTT assay; format: functional; conditions: pooled result: one value given for 2 cell lines, strains, targets or settings
Procedure, shortened: (§1)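 Both cell lines were seeded at 1×10⁴ cells per well, with viability checked first by trypan blue exclusion. Compounds were tested in triplicate for 48 h at 37 °C in 5% CO₂. Medium was then replaced with serum-free DMEM, MTT was added, and plates were held 3 h at 37 °C. Formazan was dissolved in DMSO for 15 min and read at 570 nm. % cell death = (A_DMSO − A_sample)/A_DMSO × 100.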

RAW264.7 [4] = test: Cytotoxicity against mouse RAW264.7 cells assessed as cell death at 25 uM after 48 hrs by MTT assay; format: functional; conditions: pooled result: one value given for 2 cell lines, strains, targets or settings; procedure, shortened: as §1
RAW264.7 [5] = test: Cytotoxicity against mouse RAW264.7 cells assessed as cell death at 50 uM after 48 hrs by MTT assay; format: functional; conditions: pooled result: one value given for 2 cell lines, strains, targets or settings; procedure, shortened: as §1
RAW264.7 [6] = test: Cytotoxicity against mouse RAW264.7 cells assessed as cell death at 100 uM after 48 hrs by MTT assay; format: functional; conditions: pooled result: one value given for 2 cell lines, strains, targets or settings; procedure, shortened: as §1
RAW264.7 [7] = test: Cytotoxicity against mouse RAW264.7 cells after 48 hrs by MTT assay; format: functional, cell-based; conditions: RAW264.7, 48 h
Procedure, shortened: (§2)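 Cells seeded at 1 x 10^4 per well (viability by Trypan blue exclusion) and treated in triplicate at 100, 50, 25 and […], 48 h at 37 °C, 5% CO2. Medium was then replaced with serum-free DMEM plus MTT for 3 h. Formazan was dissolved in DMSO for 15 min at 37 °C and read at 570 nm. % cell death was taken relative to vehicle (DMSO) control, and IC50 derived from it.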

HT-29 [8] = test: Cytotoxicity against human HT-29 cells after 48 hrs by MTT assay; format: functional, cell-based; conditions: HT-29, 48 h; procedure, shortened: as §2
Escherichia coli = test: Antibacterial activity against Escherichia coli after 16 hrs by broth dilution method; format: functional
Procedure, shortened: (§3)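 Compound stocks at 1 mg/mL in DMF, serially twofold diluted in trypticase soya broth tubes. Organisms were grown 6 h at 37 °C in trypticase soya broth, adjusted to McFarland […] (10^8 cfu/mL) in PBS, then diluted 10^3-fold in broth to 10^5 cfu/mL; 1 mL of this inoculum was added per tube. Tubes were incubated 16 h at 37 °C, with inoculum and broth controls. MIC was read as the lowest concentration with no visible growth.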

Staphylococcus aureus = test: Antibacterial activity against Staphylococcus aureus after 16 hrs by broth dilution method; format: functional; procedure, shortened: as §3
Pseudomonas aeruginosa = test: Antibacterial activity against Pseudomonas aeruginosa after 16 hrs by broth dilution method; format: functional; procedure, shortened: as §3
Bacillus cereus = test: Antibacterial activity against Bacillus cereus after 16 hrs by broth dilution method; format: functional; procedure, shortened: as §3
Candida albicans = test: Antifungal activity against Candida albicans after 16 hrs by broth dilution method; format: functional; procedure, shortened: as §3
HT-29 [9] = test: Cytotoxicity against human HT-29 cells assessed as cell death at 12.5 uM after 48 hrs by MTT assay; format: functional; conditions: pooled result: one value given for 2 cell lines, strains, targets or settings; procedure, shortened: as §1
HT-29 [10] = test: Cytotoxicity against human HT-29 cells assessed as cell death at 25 uM after 48 hrs by MTT assay; format: functional; conditions: pooled result: one value given for 2 cell lines, strains, targets or settings; procedure, shortened: as §1

`COc1cccc2c1C(=O)c1c(O)c3c(c(O)c1C2=O)C[C@@](O)(C(=O)CO)C[C@@H]3O[C@H]1C[C@H](N)[C@H](O)[C@H](C)O1` [DOXORUBICIN] gave an Activity (RAW264.7 [1]) of 78.2% and an Activity (HT-29 [2]) of 78.2%.
With `CS(=O)(=O)c1ccc(Cc2nnc3n2N=C(c2ccc(O)c(C(N)=O)c2)CS3)cc1` the Activity (RAW264.7 [3]) was 24.81%, the Activity (RAW264.7 [4]) was 24.66% and the Activity (RAW264.7 [5]) was 33.06%. For the same compound, the Activity (RAW264.7 [6]) was 37.08%, the IC50 (RAW264.7 [7]) was over 100 µM and the IC50 (HT-29 [8]) was over 100 µM. It also gave an MIC (Escherichia coli) of 6.25 µg/mL (≈ 14.1 µM), an MIC (Staphylococcus aureus) of 12.5 µg/mL (≈ 28.2 µM) and an MIC (Pseudomonas aeruginosa) of 6.25 µg/mL (≈ 14.1 µM). The MIC (Bacillus cereus) was 3.12 µg/mL (≈ 7.05 µM) and the MIC (Candida albicans) was 3.12 µg/mL (≈ 7.05 µM).
`OC(Cn1cncn1)(Cn1cncn1)c1ccc(F)cc1F` [FLUCONAZOLE] was tested, and the MIC (Candida albicans) was 0.8 µg/mL (≈ 2.61 µM).
For `CS(=O)(=O)c1ccc(Cc2nnc3n2N=C(c2ccc(-c4ccccc4)cc2)CS3)cc1`, the Activity (RAW264.7 [3]) was 58.2%, the Activity (RAW264.7 [4]) was 60.19% and the Activity (RAW264.7 [5]) was 67.93%. It also gave an Activity (RAW264.7 [6]) of 74.77%, an IC50 (RAW264.7 [7]) of 12.5 µM and an IC50 (HT-29 [8]) of 12.5 µM. It also gave an MIC (Escherichia coli) of 6.25 µg/mL (≈ 13.6 µM), an MIC (Staphylococcus aureus) of 6.25 µg/mL (≈ 13.6 µM) and an MIC (Pseudomonas aeruginosa) of 6.25 µg/mL (≈ 13.6 µM). The MIC (Bacillus cereus) was 6.25 µg/mL (≈ 13.6 µM) and the MIC (Candida albicans) was 6.25 µg/mL (≈ 13.6 µM).
`CS(=O)(=O)c1ccc(Cc2nnc3n2N=C(c2ccc(Cl)cc2Cl)CS3)cc1` was tested, and the Activity (RAW264.7 [3]) was 27.99%, the Activity (RAW264.7 [4]) was 24.19% and the Activity (RAW264.7 [5]) was 27.33%. For the same compound, the Activity (RAW264.7 [6]) was 30.99%, the IC50 (RAW264.7 [7]) was over 100 µM and the IC50 (HT-29 [8]) was over 100 µM. For the same compound, the MIC (Escherichia coli) was 3.12 µg/mL (≈ 6.89 µM), the MIC (Staphylococcus aureus) was 12.5 µg/mL (≈ 27.6 µM) and the MIC (Pseudomonas aeruginosa) was 6.25 µg/mL (≈ 13.8 µM). For the same compound, the MIC (Bacillus cereus) was 6.25 µg/mL (≈ 13.8 µM) and the MIC (Candida albicans) was 6.25 µg/mL (≈ 13.8 µM).
`CS(=O)(=O)c1ccc(Cc2nnc3n2N=C(c2ccccc2)CS3)cc1` was tested, and the Activity (RAW264.7 [3]) was 41.97%, the Activity (RAW264.7 [4]) was 50.95% and the Activity (RAW264.7 [5]) was 46.73%. It also gave an Activity (RAW264.7 [6]) of 55.51%, an IC50 (RAW264.7 [7]) of 25 µM and an IC50 (HT-29 [8]) of 25 µM. For the same compound, the MIC (Escherichia coli) was 6.25 µg/mL (≈ 16.3 µM), the MIC (Staphylococcus aureus) was 6.25 µg/mL (≈ 16.3 µM) and the MIC (Pseudomonas aeruginosa) was 6.25 µg/mL (≈ 16.3 µM). For the same compound, the MIC (Bacillus cereus) was 6.25 µg/mL (≈ 16.3 µM) and the MIC (Candida albicans) was 25 µg/mL (≈ 65 µM).
`CS(=O)(=O)c1ccc(Cc2nnc3n2N=C(c2cc4ccccc4c(=O)o2)CS3)cc1` was tested, and the Activity (RAW264.7 [3]) was 22.43%, the Activity (RAW264.7 [4]) was 25.58% and the Activity (RAW264.7 [5]) was 14.86%. It also gave an Activity (RAW264.7 [6]) of 10.63%, an IC50 (RAW264.7 [7]) of over 100 µM and an IC50 (HT-29 [8]) of over 100 µM. For the same compound, the MIC (Escherichia coli) was 6.25 µg/mL (≈ 13.8 µM), the MIC (Staphylococcus aureus) was 6.25 µg/mL (≈ 13.8 µM) and the MIC (Pseudomonas aeruginosa) was 6.25 µg/mL (≈ 13.8 µM). It also gave an MIC (Bacillus cereus) of 6.25 µg/mL (≈ 13.8 µM) and an MIC (Candida albicans) of 3.12 µg/mL (≈ 6.91 µM).
Work on `CS(=O)(=O)c1ccc(Cc2nnc3n2N=C(c2cc(Cl)sc2S(N)(=O)=O)CS3)cc1` yielded an Activity (RAW264.7 [3]) of 22.8%, an Activity (RAW264.7 [4]) of 18.66% and an Activity (RAW264.7 [5]) of 27.46%. For the same compound, the Activity (RAW264.7 [6]) was 35.22%, the IC50 (RAW264.7 [7]) was over 100 µM and the IC50 (HT-29 [8]) was over 100 µM. The MIC (Escherichia coli) was 6.25 µg/mL (≈ 12.4 µM), the MIC (Staphylococcus aureus) was 12.5 µg/mL (≈ 24.8 µM) and the MIC (Pseudomonas aeruginosa) was 6.25 µg/mL (≈ 12.4 µM). For the same compound, the MIC (Bacillus cereus) was 12.5 µg/mL (≈ 24.8 µM) and the MIC (Candida albicans) was 6.25 µg/mL (≈ 12.4 µM).
With `CS(=O)(=O)c1ccc(Cc2nnc3n2N=C(c2cc(Cl)sc2Cl)CS3)cc1` the Activity (RAW264.7 [3]) was “inactive”, the Activity (RAW264.7 [4]) was “inactive” and the Activity (RAW264.7 [5]) was 25.54%. For the same compound, the Activity (RAW264.7 [6]) was 47.27%, the Activity (HT-29 [9]) was “inactive” and the Activity (HT-29 [10]) was “inactive”. The IC50 (RAW264.7 [7]) was over 100 µM, the IC50 (HT-29 [8]) was over 100 µM and the MIC (Escherichia coli) was 6.25 µg/mL (≈ 13.6 µM). It also gave an MIC (Staphylococcus aureus) of 6.25 µg/mL (≈ 13.6 µM), an MIC (Pseudomonas aeruginosa) of 6.25 µg/mL (≈ 13.6 µM) and an MIC (Bacillus cereus) of 6.25 µg/mL (≈ 13.6 µM). For the same compound, the MIC (Candida albicans) was 3.12 µg/mL (≈ 6.8 µM).
With `CC1(C)S[C@@H]2[C@H](NC(=O)Cc3ccccc3)C(=O)N2[C@H]1C(=O)O` [PENICILLIN G] the MIC (Escherichia coli) was 0.12 µg/mL (≈ 0.359 µM), the MIC (Staphylococcus aureus) was 0.12 µg/mL (≈ 0.359 µM) and the MIC (Pseudomonas aeruginosa) was 0.12 µg/mL (≈ 0.359 µM). The MIC (Bacillus cereus) was 0.12 µg/mL (≈ 0.359 µM).
`Cc1ccc(C2=Nn3c(Cc4ccc(S(C)(=O)=O)cc4)nnc3SC2)cc1` was tested, and the Activity (RAW264.7 [3]) was “inactive”, the Activity (RAW264.7 [4]) was 1.26% and the Activity (RAW264.7 [5]) was 37.91%. For the same compound, the Activity (RAW264.7 [6]) was 38.53%, the Activity (HT-29 [9]) was “inactive” and the IC50 (RAW264.7 [7]) was over 100 µM. For the same compound, the IC50 (HT-29 [8]) was over 100 µM, the MIC (Escherichia coli) was 12.5 µg/mL (≈ 31.4 µM) and the MIC (Staphylococcus aureus) was 12.5 µg/mL (≈ 31.4 µM). It also gave an MIC (Pseudomonas aeruginosa) of 12.5 µg/mL (≈ 31.4 µM), an MIC (Bacillus cereus) of 12.5 µg/mL (≈ 31.4 µM) and an MIC (Candida albicans) of 1.56 µg/mL (≈ 3.92 µM).
`CS(=O)(=O)c1ccc(Cc2nnc3n2N=C(c2cc(Cl)cc4c2-c2ccc(Cl)cc2C4)CS3)cc1` was tested, and the Activity (RAW264.7 [3]) was 41.05%, the Activity (RAW264.7 [4]) was 44.8% and the Activity (RAW264.7 [5]) was 43.12%. The Activity (RAW264.7 [6]) was 50.33%, the IC50 (RAW264.7 [7]) was 100 µM and the IC50 (HT-29 [8]) was 100 µM. It also gave an MIC (Escherichia coli) of 6.25 µg/mL (≈ 11.5 µM), an MIC (Staphylococcus aureus) of 12.5 µg/mL (≈ 23.1 µM) and an MIC (Pseudomonas aeruginosa) of 3.12 µg/mL (≈ 5.77 µM). The MIC (Bacillus cereus) was 6.25 µg/mL (≈ 11.5 µM) and the MIC (Candida albicans) was 6.25 µg/mL (≈ 11.5 µM).
